Data as given in ChEMBL document CHEMBL3751707, “Silicon Incorporated Morpholine Antifungals: Design, Synthesis, and Biological Evaluation” (ACS Med Chem Lett, 2015).
Converted amounts (≈) assume the structure as drawn.

Key:
Cryptococcus neoformans [1] = assay: Antifungal activity against Cryptococcus neoformans ATCC 34664 after 24 to 36 hrs by broth microdilution method; type: functional, organism-based
Procedure, shortened: (§1)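 CLSI broth microdilution against yeasts (M27-A3) and filamentous fungi (M38-A2). Read-outs: IC50 (concentration giving 50% growth inhibition), MIC, and MFC (minimum fungicidal concentration), all in μg/mL. Assay done twice in triplicate.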

Aspergillus niger [2] = assay: Antifungal activity against Aspergillus niger ATCC 10578 after 48 hrs by broth microdilution method; type: functional, organism-based; conditions: ATCC 10578, 48 h; procedure, shortened: as §1
HEK293 = assay: Cytotoxicity against HEK293 cells after 24 hrs by MTT assay; type: cell-based; conditions: Homo sapiens, HEK293, 24 h
Aspergillus niger [3] = assay: Antifungal activity against Aspergillus niger ATCC 10578 after 72 hrs by broth microdilution method; type: functional; conditions: ATCC 10578, 72 h; procedure, shortened: as §1
Candida albicans [4] = assay: Antifungal activity against Candida albicans ATCC 10231 after 24 to 36 hrs by broth microdilution method; type: functional, organism-based; procedure, shortened: as §1
Cryptococcus neoformans [5] = assay: Antifungal activity against Cryptococcus neoformans ATCC 34664 after 72 hrs by broth microdilution method; type: functional; conditions: ATCC 34664, 72 h; procedure, shortened: as §1
Candida tropicalis [6] = assay: Antifungal activity against Candida tropicalis ATCC 750 after 72 hrs by broth microdilution method; type: functional; conditions: ATCC 750, 72 h; procedure, shortened: as §1
[7] = Toxicity in human RBC assessed as hemolysis upto 128 ug/ml; type: cell-based; conditions: erythrocyte
Nakaseomyces glabratus [8] = assay: Antifungal activity against Candida glabrata NCYC 388 after 24 to 36 hrs by broth microdilution method; type: functional, organism-based; procedure, shortened: as §1
Nakaseomyces glabratus [9] = assay: Antifungal activity against Candida glabrata NCYC 388 after 72 hrs by broth microdilution method; type: functional; conditions: NCYC 388, 72 h; procedure, shortened: as §1
Candida albicans [10] = assay: Antifungal activity against Candida albicans ATCC 10231 after 72 hrs by broth microdilution method; type: functional; conditions: ATCC 10231, 72 h; procedure, shortened: as §1
Candida tropicalis [11] = assay: Antifungal activity against Candida tropicalis ATCC 750 after 24 to 36 hrs by broth microdilution method; type: functional, organism-based; procedure, shortened: as §1
[12] = Toxicity in human RBC assessed as partial hemolysis at 256 ug/ml; type: cell-based; conditions: erythrocyte
Candida albicans [13] = assay: Antifungal activity against Candida albicans ATCC 24433 after 24 to 36 hrs by broth microdilution method; type: functional, organism-based; procedure, shortened: as §1
Candida albicans [14] = assay: Antifungal activity against Candida albicans ATCC 24433 after 72 hrs by broth microdilution method; type: functional; conditions: ATCC 24433, 72 h; procedure, shortened: as §1
Candida albicans [15] = assay: Effect on sterol profile of Candida albicans ATCC 24433 assessed as ergosterol level at 0.25 ug/ml for 24 hrs by spectrophotometry (reference value: 73.34 +/- 2.53 %); type: functional; conditions: in the assay text read “by GC-MS” for “by spectrophotometry”
Procedure, shortened: (§2)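 C. albicans ATCC 24433 grown with subinhibitory (<MIC) compound concentrations. Cellular sterols extracted. Sterol content read spectrophotometrically by scan at 230–300 nm, and individual intermediates quantified by GC–MS. Values are average % of total sterols from two experiments, with standard error of the mean.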

[16] = Metabolic stability in mouse liver microsomes after 30 mins by LC-MS/MS analysis; type: ADME; conditions: read-out: Stability
Procedure, shortened: (§3)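 Test compounds were incubated 30 min with liver microsomes (human or mouse, per line), and values are reported as % metabolic stability after 30 min.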

Candida albicans [17] = assay: Effect on sterol profile of Candida albicans ATCC 24433 assessed as cholesta-5,24-dien-3-ol level at 0.25 ug/ml for 24 hrs by spectrophotometry (reference value: 3.58 +/- 0.52 %); type: functional; conditions: in the assay text read “by GC-MS” for “by spectrophotometry”; procedure, shortened: as §2
Candida albicans [18] = assay: Effect on sterol profile of Candida albicans ATCC 24433 assessed as squalene level at 0.25 ug/ml for 24 hrs by spectrophotometry (reference value: 7.17 +/- 0.35 %); type: functional; procedure, shortened: as §2
Candida albicans [19] = assay: Effect on sterol profile of Candida albicans ATCC 24433 assessed as cholesta-5,24-dien-3-ol level at 0.125 ug/ml for 24 hrs by spectrophotometry (reference value: 3.58 +/- 0.52 %); type: functional; procedure, shortened: as §2
Candida albicans [20] = assay: Effect on sterol profile of Candida albicans ATCC 24433 assessed as ergosterol level at 0.125 ug/ml for 24 hrs by spectrophotometry (reference value: 73.34 +/- 2.53 %); type: functional; procedure, shortened: as §2
Candida albicans [21] = assay: Effect on sterol profile of Candida albicans ATCC 24433 assessed as squalene level at 0.125 ug/ml for 24 hrs by spectrophotometry (reference value: 7.17 +/- 0.35 %); type: functional; procedure, shortened: as §2
Candida albicans [22] = assay: Effect on sterol profile of Candida albicans ATCC 24433 assessed as ignosterol level at 0.25 ug/ml for 24 hrs by spectrophotometry; type: functional; conditions: in the assay text read “by GC-MS” for “by spectrophotometry”; procedure, shortened: as §2
Candida albicans [23] = assay: Effect on sterol profile of Candida albicans ATCC 24433 assessed as ergosterol level at 0.25 ug/ml for 24 hrs by spectrophotometry; type: functional; conditions: in the assay text read “ergostenol level” for “ergosterol level”; procedure, shortened: as §2
Candida albicans [24] = assay: Effect on sterol profile of Candida albicans ATCC 24433 assessed as cholesta-8,24-dien-3-ol,4-methyl-(3a',4a') level at 0.25 ug/ml for 24 hrs by spectrophotometry (reference value: 7.19 +/- 0.65 %); type: functional; conditions: in the assay text read “by GC-MS” for “by spectrophotometry”; procedure, shortened: as §2
Candida albicans [25] = assay: Effect on sterol profile of Candida albicans ATCC 24433 assessed as lichesterol level at 0.125 ug/ml for 24 hrs by spectrophotometry; type: functional; procedure, shortened: as §2
[26] = Toxicity in human RBC assessed as hemolysis at 512 ug/ml; type: cell-based, Erythrocyte; conditions: red blood cells, read-out: Activity
[27] = Metabolic stability in human liver microsomes after 30 mins by LC-MS/MS analysis; type: ADME; conditions: read-out: Stability; procedure, shortened: as §3
Candida albicans [28] = assay: Effect on sterol profile of Candida albicans ATCC 24433 assessed as cholesta-8,24-dien-3-ol,4-methyl-(3a',4a') level at 0.125 ug/ml for 24 hrs by spectrophotometry (reference value: 7.19 +/- 0.65 %); type: functional; procedure, shortened: as §2
Candida albicans [29] = assay: Effect on sterol profile of Candida albicans ATCC 24433 assessed as ergosterol level at 0.125 ug/ml for 24 hrs by spectrophotometry; type: functional; conditions: in the assay text read “ergostenol level” for “ergosterol level”; procedure, shortened: as §2
Candida albicans [30] = assay: Effect on sterol profile of Candida albicans ATCC 24433 assessed as ignosterol level at 0.125 ug/ml for 24 hrs by spectrophotometry; type: functional; procedure, shortened: as §2

Structure (SMILES) | IC50 (Cryptococcus neoformans [1]) [µg/mL] | MIC (Cryptococcus neoformans [1]) [µg/mL] | IC50 (Aspergillus niger [2]) [µg/mL] | MIC (Aspergillus niger [2]) [µg/mL] | MFC (Aspergillus niger [3]) [µg/mL] | IC50 (Candida albicans [4]) [µg/mL] | MIC (Candida albicans [4]) [µg/mL] | MFC (Cryptococcus neoformans [5]) [µg/mL] | MFC (Candida tropicalis [6]) [µg/mL] | Activity [7] | IC50 (Nakaseomyces glabratus [8]) [µg/mL] | MIC (Nakaseomyces glabratus [8]) [µg/mL] | MFC (Nakaseomyces glabratus [9]) [µg/mL] | MFC (Candida albicans [10]) [µg/mL] | IC50 (Candida tropicalis [11]) [µg/mL] | MIC (Candida tropicalis [11]) [µg/mL] | IC50 (Candida albicans [13]) [µg/mL] | MIC (Candida albicans [13]) [µg/mL] | MFC (Candida albicans [14]) [µg/mL] | further results
CNC1CCN(CC(C)Cc2ccc([Si](C)(C)C)cc2)CC1 (stereo unspecified) | 3.77 (≈ 11.8 µM) | 8 (≈ 25.1 µM) | 1.25 (≈ 3.92 µM) | 2 (≈ 6.28 µM) | 64 (≈ 201 µM) | 1 (≈ 3.14 µM) | 2 (≈ 6.28 µM) | 8 (≈ 25.1 µM) | 16 (≈ 50.2 µM) | Non-toxic | 1.63 (≈ 5.12 µM) | 2 (≈ 6.28 µM) | 4 (≈ 12.6 µM) | 2 (≈ 6.28 µM) | 5.87 (≈ 18.4 µM) | 16 (≈ 50.2 µM) | 1.55 (≈ 4.87 µM) | 4 (≈ 12.6 µM) | 8 (≈ 25.1 µM) | IC50 (HEK293): 9.81 µg/mL (≈ 30.8 µM); Activity [12]: Toxic
CC(Cc1ccc([Si](C)(C)C)cc1)CN1C[C@@H](C)O[C@@H](C)C1 (stereo partly specified) | 0.079 (≈ 0.247 µM) | 0.125 (≈ 0.391 µM) | 0.5 (≈ 1.56 µM) | 2 (≈ 6.26 µM) | 256 (≈ 801 µM) | 0.25 (≈ 0.782 µM) | 0.5 (≈ 1.56 µM) | 2 (≈ 6.26 µM) | 64 (≈ 200 µM) | Non-toxic | 0.017 (≈ 0.0532 µM) | 0.125 (≈ 0.391 µM) | 2 (≈ 6.26 µM) | 1 (≈ 3.13 µM) | 0.164 (≈ 0.513 µM) | 0.5 (≈ 1.56 µM) | 0.043 (≈ 0.135 µM) | 0.125 (≈ 0.391 µM) | 0.5 (≈ 1.56 µM) | Activity (Candida albicans [15]): 11.12%; remaining at 0.5 h [16]: 6.2%; Activity (Candida albicans [17]): 0.87%; Activity (Candida albicans [18]): 13.82%; Activity (Candida albicans [19]): 15.34%; Activity (Candida albicans [20]): 15.52%; Activity (Candida albicans [21]): 21.52%; Activity (Candida albicans [22]): 42.29%; Activity (Candida albicans [23]): 4.12%; Activity (Candida albicans [24]): 27.78%; Activity (Candida albicans [25]): 29.84%; hemolysis at 512 ug/ml [26]: 7%; remaining at 0.5 h [27]: 27.3%; Activity (Candida albicans [28]): 5.36%; Activity (Candida albicans [29]): 5.19%; Activity (Candida albicans [30]): 7.23%
